# Assay results from ChEMBL document CHEMBL5338772, “Stereochemical Control of Splice Modulation in FD-895 Analogues” (J Med Chem, 2023).
# Active and inactive are the calls of the source. The calls are words filed in the database; no cut-off is given here.
# How the values were obtained:
# [1] = Cytotoxicity against human HCT-116 cells assessed as cell growth inhibition incubated for 72 hrs by MTS assay; format: toxicity, cell-based
# In short: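 HCT-116 cells (ATCC; split every other day, no more than five generations, mycoplasma-tested) plated at 5 × 10³ cells/well in supplemented McCoy's 5a and grown 24 h at 37 °C, 5% CO₂. Compound added from DMSO (0.5% DMSO final) for 72 h. Cells washed with PBS, MTS reagent added for 2 h at 37 °C, A490 read against A690. GI₅₀ fitted from dose curves of 3 biological replicates.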
# HCT-116 [2] = experiment: Cytotoxicity against human HCT-116 cells assessed as reduction in cell viability at 44 nM incubated for 4 hrs by MTS assay; format: toxicity, cell-based; details: hct-116, 4 h, 0.044 µM
# SF3A3 pre-mRNA = experiment: Modulation of splicing in SF3A3 pre-mRNA in human HCT-116 cells assessed as intron 5 retention level at 44 nM incubated for 4 hrs by qRT-PCR analysis; format: functional, cell-based; details: filed as modulator
# SF3B1 pre-mRNA = experiment: Modulation of splicing in SF3B1 pre-mRNA in human HCT-116 cells assessed as intron 13 retention level at 44 nM incubated for 4 hrs by qRT-PCR analysis; format: functional, cell-based; details: filed as modulator
# In short: (§1)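 HCT-116 cells in supplemented McCoy's 5a, compound added from DMSO stock to a final 0.5% DMSO, 4 h at a single standardized concentration per analogue. Total RNA isolated and DNase-treated (1 µg). qPCR used 2.5 µM each primer on 5 ng cDNA, 40 cycles. Intron retention was computed by the 2^-CT method relative to GAPDH and expressed versus untreated cells set to 1.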
# DNAJB1 pre-mRNA = experiment: Modulation of splicing in DNAJB1 pre-mRNA in human HCT-116 cells assessed as intron 2 retention level at 44 nM incubated for 4 hrs by qRT-PCR analysis; format: functional, cell-based; details: filed as modulator
# SF3A1 pre-mRNA = experiment: Modulation of splicing in SF3A1 pre-mRNA in human HCT-116 cells assessed as intron 6 retention level at 44 nM incubated for 4 hrs by qRT-PCR analysis; format: functional, cell-based; details: filed as modulator
# SF3B2 pre-mRNA = experiment: Modulation of splicing in SF3B2 pre-mRNA in human HCT-116 cells assessed as intron 10 retention level at 44 nM incubated for 4 hrs by qRT-PCR analysis; format: functional, cell-based; details: filed as modulator; in short: as §1
# HCT-116 [3] = experiment: Modulation of splicing in PLK-1 pre-mRNA in human HCT-116 cells assessed as effect on exon 3 inclusion at 44 nM incubated for 4 hrs by qRT-PCR analysis; format: functional, cell-based; details: filed as modulator
# AURKA pre-mRNA = experiment: Modulation of splicing in AURKA pre-mRNA in human HCT-116 cells assessed as effect on exon 4 skipping at 44 nM incubated for 4 hrs by qRT-PCR analysis; format: functional, cell-based; details: filed as modulator
# HCT-116 [4] = experiment: Cytotoxicity against human HCT-116 cells assessed as reduction in cell viability at 500 nM incubated for 24 hrs by MTS assay; format: toxicity, cell-based; details: hct-116, 24 h, 0.5 µM
# In short: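 HCT-116 cells plated at 5 × 10³ cells/well in supplemented McCoy's 5a and grown 24 h at 37 °C, 5% CO₂. Compound given at 500 nM, the top dose of the 24 h splicing series, in 0.5% DMSO for 24 h. Cells washed with PBS, MTS reagent added for 2 h at 37 °C, A490 read against A690.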
SMILES,GI50 at 72 h [1] [nM],Activity (HCT-116 [2]),Activity (SF3A3 pre-mRNA),Activity (SF3B1 pre-mRNA),Activity (DNAJB1 pre-mRNA),Activity (SF3A1 pre-mRNA),Activity (SF3B2 pre-mRNA),Activity (HCT-116 [3]),Activity (AURKA pre-mRNA),Activity (HCT-116 [4])
CC[C@H](OC)[C@@H](C)[C@H]1O[C@@H]1[C@H](O)[C@H](C)/C=C/C=C(\C)[C@@H]1OC(=O)C[C@H](O)CC[C@@](C)(O)[C@@H](OC(C)=O)/C=C/[C@H]1C,41300,–,–,–,–,–,–,–,–,–
CC[C@H](OC)[C@@H](C)[C@H]1O[C@@H]1[C@H](O)[C@H](C)/C=C/C=C(\C)[C@H]1OC(=O)C[C@@H](O)CC[C@@](C)(O)[C@@H](OC(C)=O)/C=C/[C@@H]1C,2.7,Non-Toxic,< 3,< 3,> 3,> 3,> 3,Active,Active,–
CC[C@H](OC)[C@@H](C)[C@H]1O[C@@H]1[C@H](OC)[C@H](C)/C=C/C=C(\C)[C@H]1OC(=O)C[C@H](O)CC[C@@](C)(O)[C@@H](OC(C)=O)/C=C/[C@@H]1C,2.6,Non-Toxic,< 3,< 3,> 3,> 3,> 3,–,Active,Non-Toxic
